Our source for the IC50 and Activity values is ChEMBL document CHEMBL1151781, “Selectivity of inhibitors of endocannabinoid biosynthesis evaluated by activity-based protein profiling” (Bioorg Med Chem Lett, 2008).

The target in assay [1] is Phosphatidylserine lipase ABHD16A (Homo sapiens, UniProt O95870). As to the kind of experiment: Inhibition of recombinant BAT5 transfected in HEK293T cells by SDS-PAGE using rhodamine-tagged FP probe. In kind it is cell-based, HEK-293T. The procedure, abridged:
(§1)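 HEK293T cells were transfected with cDNA for the target hydrolase. The transfected proteome was treated with inhibitor across 0.01-100 μM, then labeled with rhodamine-tagged fluorophosphonate probe (FP-Rh). Loss of probe labeling was read to give IC50. Values are means ± standard errors of three independent experiments.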

Assay [2] has as its target T1, Phosphatidylserine lipase ABHD16A (Mus musculus) (UniProt Q9Z1Q2).
T1 sequence (whole entry): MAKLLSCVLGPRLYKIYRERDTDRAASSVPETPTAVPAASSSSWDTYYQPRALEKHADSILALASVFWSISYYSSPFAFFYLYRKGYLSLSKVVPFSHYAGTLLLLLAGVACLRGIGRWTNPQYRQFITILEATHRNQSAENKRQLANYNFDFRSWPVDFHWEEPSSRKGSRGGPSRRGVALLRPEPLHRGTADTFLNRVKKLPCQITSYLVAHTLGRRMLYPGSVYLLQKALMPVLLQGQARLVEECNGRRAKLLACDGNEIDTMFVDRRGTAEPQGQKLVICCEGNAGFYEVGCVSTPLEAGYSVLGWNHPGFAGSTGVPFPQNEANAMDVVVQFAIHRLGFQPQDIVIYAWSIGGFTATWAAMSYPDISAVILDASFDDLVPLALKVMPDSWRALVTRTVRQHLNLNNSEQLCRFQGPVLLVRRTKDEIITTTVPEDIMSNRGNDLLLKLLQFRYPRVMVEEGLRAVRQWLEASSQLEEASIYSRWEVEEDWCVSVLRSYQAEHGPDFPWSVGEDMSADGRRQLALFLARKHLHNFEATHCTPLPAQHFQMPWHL
As to the kind of experiment: Inhibition of BAT5 in mouse brain at 0.01 to 100 uM treated for 30 mins by SDS-PAGE using rhodamine-tagged FP probe. In kind it is tissue-based. In outline: (§2)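 Mouse brain membrane proteome preincubated with inhibitor across 0.01-100 μM for 30 min. A rhodamine-tagged fluorophosphonate probe (FP-Rh) was then added for 60 min. Samples were resolved by SDS-PAGE, and probe labeling of each hydrolase band was read by in-gel fluorescence scanning.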

Assay [3] has as its target Monoacylglycerol lipase ABHD6 (Mus musculus) (UniProt Q8R2Y0). As to the kind of experiment: Inhibition of ABHD6 in mouse brain at 0.01 to 100 uM treated for 30 mins by SDS-PAGE using rhodamine-tagged FP probe. In kind it is tissue-based. In outline:
as §2

Assay [4] addresses Diacylglycerol lipase-alpha (Homo sapiens) (UniProt Q9Y4D2). As to the kind of experiment: Inhibition of recombinant DAGLalpha overexpressed in african green monkey COS7 cells assessed as accumulation of 2-arachidonoylglycerol […]. It counts as cell-based. The settings on record: COS-7. For orientation: Immunoblotting shows a protein as a band on a membrane.
Assay [5] has as its target Lysophosphatidylserine lipase ABHD12 (Homo sapiens, UniProt Q8N2K0). The assay can be described thus: Inhibition of recombinant ABHD12 transfected in HEK293T cells by SDS-PAGE using rhodamine-tagged FP probe. In kind it is cell-based, HEK-293T. In outline: as §1
Assay [6] addresses T2, Diacylglycerol lipase-alpha (Mus musculus) (UniProt Q6WQJ1).
T2 sequence (whole entry): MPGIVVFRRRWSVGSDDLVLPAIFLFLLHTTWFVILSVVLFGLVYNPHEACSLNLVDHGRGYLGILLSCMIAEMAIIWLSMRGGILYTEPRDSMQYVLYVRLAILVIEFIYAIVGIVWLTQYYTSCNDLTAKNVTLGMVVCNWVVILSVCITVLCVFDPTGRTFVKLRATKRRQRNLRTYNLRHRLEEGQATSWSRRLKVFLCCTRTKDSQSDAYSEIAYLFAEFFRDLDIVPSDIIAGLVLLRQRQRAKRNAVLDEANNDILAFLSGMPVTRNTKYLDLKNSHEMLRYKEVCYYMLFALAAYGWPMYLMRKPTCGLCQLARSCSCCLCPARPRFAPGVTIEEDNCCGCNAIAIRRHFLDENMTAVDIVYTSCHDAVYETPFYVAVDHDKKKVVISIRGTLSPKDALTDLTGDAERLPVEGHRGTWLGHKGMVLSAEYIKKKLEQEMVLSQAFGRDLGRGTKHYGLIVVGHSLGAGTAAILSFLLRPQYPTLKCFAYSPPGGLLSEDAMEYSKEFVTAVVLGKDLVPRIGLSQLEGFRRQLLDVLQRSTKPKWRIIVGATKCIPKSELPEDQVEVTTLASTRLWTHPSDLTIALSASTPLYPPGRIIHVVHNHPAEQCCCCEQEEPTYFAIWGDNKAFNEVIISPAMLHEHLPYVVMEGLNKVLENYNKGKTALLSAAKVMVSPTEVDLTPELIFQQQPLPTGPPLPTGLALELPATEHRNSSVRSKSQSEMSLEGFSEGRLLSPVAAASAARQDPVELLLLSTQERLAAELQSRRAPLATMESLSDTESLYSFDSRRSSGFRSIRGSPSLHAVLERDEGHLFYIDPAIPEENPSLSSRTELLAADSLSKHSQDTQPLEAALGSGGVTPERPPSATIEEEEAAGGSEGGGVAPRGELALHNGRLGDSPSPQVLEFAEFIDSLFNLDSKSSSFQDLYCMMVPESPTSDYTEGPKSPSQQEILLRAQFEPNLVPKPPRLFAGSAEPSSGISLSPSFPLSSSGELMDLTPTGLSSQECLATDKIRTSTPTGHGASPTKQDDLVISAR
The assay can be described thus: Inhibition of DAGLalpha in mouse brain assessed as >15 average spectral count at 50 uM treated for 30 mins by ABPP-MudPIT assay. It counts as tissue-based.

Assay [7] addresses Neutral cholesterol ester hydrolase 1 (Homo sapiens, UniProt Q6PIU2). The assay can be described thus: Inhibition of recombinant KIAA1363 transfected in HEK293T cells by SDS-PAGE using rhodamine-tagged FP probe. In kind it is cell-based, HEK-293T. In outline: as §1
Assay [8] deals with T2, Diacylglycerol lipase-alpha (Mus musculus). As to the kind of experiment: Inhibition of DAGLalpha in mouse brain assessed as >15 average spectral count at 5 uM treated for 30 mins by ABPP-MudPIT assay. In kind it is tissue-based.

The source made the active and inactive calls. The rule behind the calls is not given here. Where only a bound is given, the exact number is not on record here.

Chain of Neutral cholesterol ester hydrolase 1 (Q6PIU2 whole entry): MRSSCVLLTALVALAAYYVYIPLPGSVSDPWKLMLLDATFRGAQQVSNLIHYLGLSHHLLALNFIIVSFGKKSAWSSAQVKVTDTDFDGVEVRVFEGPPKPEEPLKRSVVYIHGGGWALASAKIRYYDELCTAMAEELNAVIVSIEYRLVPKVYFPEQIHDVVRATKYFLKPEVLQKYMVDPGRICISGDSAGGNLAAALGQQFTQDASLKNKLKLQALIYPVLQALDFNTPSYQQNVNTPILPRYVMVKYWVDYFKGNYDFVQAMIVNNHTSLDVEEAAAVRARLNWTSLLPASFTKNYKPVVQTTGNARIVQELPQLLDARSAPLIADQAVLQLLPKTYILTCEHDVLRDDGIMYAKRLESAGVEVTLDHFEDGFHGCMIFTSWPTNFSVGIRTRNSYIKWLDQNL
Chain of Lysophosphatidylserine lipase ABHD12 (Q8N2K0 whole entry): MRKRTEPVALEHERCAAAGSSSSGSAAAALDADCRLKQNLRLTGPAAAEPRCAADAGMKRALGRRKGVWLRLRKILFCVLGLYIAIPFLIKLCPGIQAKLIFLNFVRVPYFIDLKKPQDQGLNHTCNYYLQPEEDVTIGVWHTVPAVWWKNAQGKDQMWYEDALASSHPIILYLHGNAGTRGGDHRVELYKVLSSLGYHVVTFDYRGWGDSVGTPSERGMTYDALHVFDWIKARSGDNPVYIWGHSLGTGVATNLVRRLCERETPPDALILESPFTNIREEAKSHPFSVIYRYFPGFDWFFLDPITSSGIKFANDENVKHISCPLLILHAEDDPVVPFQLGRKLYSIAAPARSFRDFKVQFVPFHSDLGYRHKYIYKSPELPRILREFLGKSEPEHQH
Chain of Phosphatidylserine lipase ABHD16A (O95870 whole entry): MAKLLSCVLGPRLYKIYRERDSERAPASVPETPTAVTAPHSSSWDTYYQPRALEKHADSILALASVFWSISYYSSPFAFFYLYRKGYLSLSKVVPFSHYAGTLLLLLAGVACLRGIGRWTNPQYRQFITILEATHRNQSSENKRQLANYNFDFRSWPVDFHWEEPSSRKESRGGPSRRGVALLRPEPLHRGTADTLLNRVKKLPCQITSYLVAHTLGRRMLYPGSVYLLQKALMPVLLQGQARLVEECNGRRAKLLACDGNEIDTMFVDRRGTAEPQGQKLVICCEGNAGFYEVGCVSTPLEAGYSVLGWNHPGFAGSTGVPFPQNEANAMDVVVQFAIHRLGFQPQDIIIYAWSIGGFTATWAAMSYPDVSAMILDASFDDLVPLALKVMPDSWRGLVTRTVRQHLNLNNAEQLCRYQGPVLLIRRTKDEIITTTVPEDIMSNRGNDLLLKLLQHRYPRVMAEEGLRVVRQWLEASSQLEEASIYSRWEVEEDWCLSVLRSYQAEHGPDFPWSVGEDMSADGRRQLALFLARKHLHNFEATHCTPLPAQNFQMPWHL
Chain of Diacylglycerol lipase-alpha (Homo sapiens) (Q9Y4D2 whole entry): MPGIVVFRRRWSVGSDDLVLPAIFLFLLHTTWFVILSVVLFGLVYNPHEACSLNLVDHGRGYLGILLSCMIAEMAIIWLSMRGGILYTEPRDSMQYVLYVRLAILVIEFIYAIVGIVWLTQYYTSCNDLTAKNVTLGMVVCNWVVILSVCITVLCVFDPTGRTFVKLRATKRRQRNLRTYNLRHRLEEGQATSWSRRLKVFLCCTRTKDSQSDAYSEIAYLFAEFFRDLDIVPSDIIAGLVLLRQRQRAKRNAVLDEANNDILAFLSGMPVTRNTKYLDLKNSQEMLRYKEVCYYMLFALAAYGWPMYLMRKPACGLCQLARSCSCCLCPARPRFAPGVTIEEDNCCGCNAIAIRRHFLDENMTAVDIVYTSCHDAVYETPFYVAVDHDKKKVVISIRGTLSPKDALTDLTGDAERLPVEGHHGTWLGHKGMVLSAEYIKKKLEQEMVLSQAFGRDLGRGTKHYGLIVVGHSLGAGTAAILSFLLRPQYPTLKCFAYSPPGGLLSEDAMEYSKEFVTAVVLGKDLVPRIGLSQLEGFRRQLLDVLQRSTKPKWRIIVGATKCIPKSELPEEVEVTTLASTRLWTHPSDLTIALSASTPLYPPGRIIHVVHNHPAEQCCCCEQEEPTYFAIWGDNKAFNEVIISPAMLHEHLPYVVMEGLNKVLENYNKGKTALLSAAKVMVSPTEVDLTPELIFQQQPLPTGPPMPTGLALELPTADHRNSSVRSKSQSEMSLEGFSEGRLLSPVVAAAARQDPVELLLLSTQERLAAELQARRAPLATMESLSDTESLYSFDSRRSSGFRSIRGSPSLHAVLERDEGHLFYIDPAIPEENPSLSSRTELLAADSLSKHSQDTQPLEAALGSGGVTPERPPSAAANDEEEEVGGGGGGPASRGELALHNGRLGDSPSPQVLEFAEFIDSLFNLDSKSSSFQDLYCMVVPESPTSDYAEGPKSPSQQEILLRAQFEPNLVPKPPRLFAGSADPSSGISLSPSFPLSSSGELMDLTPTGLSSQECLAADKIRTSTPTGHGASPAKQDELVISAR
Chain of Monoacylglycerol lipase ABHD6 (Mus musculus) (Q8R2Y0 whole entry): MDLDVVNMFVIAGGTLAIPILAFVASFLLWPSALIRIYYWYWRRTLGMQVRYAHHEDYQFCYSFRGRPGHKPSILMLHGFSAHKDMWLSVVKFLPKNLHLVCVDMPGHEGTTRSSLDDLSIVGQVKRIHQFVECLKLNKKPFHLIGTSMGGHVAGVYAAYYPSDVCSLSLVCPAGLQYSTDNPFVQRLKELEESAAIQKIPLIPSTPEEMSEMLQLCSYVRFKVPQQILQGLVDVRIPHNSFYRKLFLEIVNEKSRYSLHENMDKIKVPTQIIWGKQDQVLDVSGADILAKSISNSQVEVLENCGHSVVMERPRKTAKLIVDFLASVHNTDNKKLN

As for `CCCCCCCCCCC[C@@H](C[C@@H]1OC(=O)[C@H]1CCCCCC)OC(=O)[C@H](CC(C)C)NC=O` [ORLISTAT], the IC50 (commonly the concentration that inhibits the measured activity by half) in assay [1] was 0.03 µM; in assay [5] it was 0.08 µM; in assay [7], above 100 µM. Besides, the result in assay [2], in assay [3] and in assay [4] was Active. In addition, the outcome in assay [6] and in assay [8] was inactive.

On to `O=C(NCCCCCCNC(=O)ON=C1CCCCC1)ON=C1CCCCC1`, for which the IC50 in assay [1] was 23 µM; in assay [5] it was above 100 µM; in assay [7], 10 µM. In addition, the result in assay [2], in assay [3] and in assay [4] was Active. The outcome in assay [6] and in assay [8] was inactive.
